Results published in the RNAGym collection of RNA variant scans (doi:10.1038/s41586-018-0170-7).

B1: tRNA (parent)
chain: GUUCCGUUGGCGUAAUGGUAACGCGUCUCCCUCCUAAGGAGAAGACUGCGGGUUCGAGUCCCGUACGGAACG

Variants of: B1
Experiment: yeast fitness, log relative to wild type (ln ratio); higher = fitter; tRNA-Arg(CCU), competitive growth, 37 C, 1 M NaCl
Outline: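 Fitness is the natural log of a genotype's generation count divided by that of the wild type. A combinatorial library of tRNA-Arg(CCU) variants sat on a HIS3 centromeric plasmid in BY4742 lacking the chromosomal gene, from two independent transformations. Pools grew 4 generations in SC-HIS at 30 °C, then ~6.5 generations (~26.5 h) in SC-HIS 1M NaCl at 37 °C, with three outputs per input. Generations came from OD-scaled log2 output/input frequency, inverse-variance weighted across replicates, with variants counted by 125 bp paired-end Illumina sequencing.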

| Variant | yeast fitness (ln) |
| --- | --- |
| ACUCCGUUGGCGUAAUGGUAACGCGUCUCCCUCCUAAGGAGAAGACUGCGGGUUCGAGUCCCGUACGGGUCG | -0.00637 |
| GGUCCAUUGGCGUAAUGGUAACGCGUUUCCCUCCUAAGGAGAAGACUGCGGGUUCGAGUCCCGUAUGGAAUG | -0.238 |
| GUUCCGUUGGCGUAAUGGUAACGCGUCUCCCUCCUAAGGAGAAGACUGCGGGUUCGAGUCCCGUAUGGAUUG | -0.135 |
| GUUCCGUUGGCGUAAUGGUAACGCGUUUCCCUCCUAAGGAGAAGACUGCGGGUUCGAGUCCCGUAAGGGGUG | -0.191 |
| GGUCCGUUGGCGUAAUGGUAACGCGUUUCCCUCCUAAGGAGAAGAUUGCGGGUUCGAGUCCCGUAUGGAACG | -0.0703 |
| GGUCCUUUGGCGUAAUGGUAACGCGUCUCCCUCCUAAGGAGAAGACUGCGGGUUCGAGUCCCGUAUGGAGCG | -0.154 |
| GGUCCGUUGGCGUAAUGGUAACGCGUCUCCCUCCUAAGGAGACGACUGCGGGUUCGAGUCCCGUACGGAGUG | -0.123 |
| GGUCCGUUGGCGUAAUGGUAACGCGUUUCCCUCCUAAGGAGAAGACUGCGGGUUCGAGUCCCGUAUGGGACG | -0.231 |
| GUUCCGUUGGCGUAAUGGUAACGCGUCUCCCUCCUAAGGAGACGACUGCGGGUUCGAGUCCCGUAAGGAUUG | -0.268 |
| AUUCCGUUGGCGUAAUGGUAACGCGUUUCCCUCCUAAGGAGAAGACUGCGGGUUCGAGUCCCGUAUGGGAUG | -0.285 |
| GGUCCAUUGGCGUAAUGGUAACGCGUCUCCCUCCUAAGGAGAAGACUGCGGGUUCGAGUCCCGUAAGGAUUG | -0.123 |
| GGUCCGUUGGCGUAAUGGUAACGCGUCUCCCUCCUAAGGAGACGAUUGCGGGUUCGAGUCCCGUACGGGUUG | -0.509 |
| GGUCCUUUGGCGUAAUGGUAACGCGUCUCCCUCCUAAGGAGAAGACUGCGGGUUCGAGUCCCGUAUGGGGUG | -0.235 |
| GGUCCAUUGGCGUAAUGGUAACGCGUUUCCCUCCUAAGGAGACGAUUGCGGGUUCGAGUCCCGUACGGGUUG | -0.384 |
| AUUCCGUUGGCGUAAUGGUAACGCGUCUCCCUCCUAAGGAGAAGACUGCGGGUUCGAGUCCCGUACGGAAUG | -0.0163 |
| ACUCCGUUGGCGUAAUGGUAACGCGUCUCCCUCCUAAGGAGAAGAUUGCGGGUUCGAGUCCCGUAUGGGUCG | -0.152 |
| AUUCCGUUGGCGUAAUGGUAACGCGUUUCCCUCCUAAGGAGACGAUUGCGGGUUCGAGUCCCGUACGGAUCG | -0.203 |
| AUUCCGUUGGCGUAAUGGUAACGCGUUUCCCUCCUAAGGAGACGACUGCGGGUUCGAGUCCCGUAUGGGGCG | -0.295 |
| AGUCCGUUGGCGUAAUGGUAACGCGUCUCCCUCCUAAGGAGAAGAUUGCGGGUUCGAGUCCCGUAUGGAGUG | -0.161 |

| Variant | yeast fitness (ln) |
| --- | --- |
| GGUCCUUUGGCGUAAUGGUAACGCGUCUCCCUCCUAAGGAGACGACUGCGGGUUCGAGUCCCGUAUGGGGUG | -0.411 |
| GGUCCGUUGGCGUAAUGGUAACGCGUUUCCCUCCUAAGGAGACGACUGCGGGUUCGAGUCCCGUAAGGAGCG | -0.179 |
| AUUCCUUUGGCGUAAUGGUAACGCGUUUCCCUCCUAAGGAGAAGAUUGCGGGUUCGAGUCCCGUAAGGAGUG | -0.23 |
| GGUCCGUUGGCGUAAUGGUAACGCGUCUCCCUCCUAAGGAGAAGAUUGCGGGUUCGAGUCCCGUACGGGUUG | -0.191 |
| GCUCCAUUGGCGUAAUGGUAACGCGUUUCCCUCCUAAGGAGAAGAUUGCGGGUUCGAGUCCCGUAUGGGUCG | -0.284 |
| GGUCCGUUGGCGUAAUGGUAACGCGUCUCCCUCCUAAGGAGACGAUUGCGGGUUCGAGUCCCGUAAGGAGCG | -0.119 |
| GGUCCAUUGGCGUAAUGGUAACGCGUCUCCCUCCUAAGGAGACGACUGCGGGUUCGAGUCCCGUACGGGGCG | -0.185 |
| GCUCCUUUGGCGUAAUGGUAACGCGUCUCCCUCCUAAGGAGAAGAUUGCGGGUUCGAGUCCCGUAAGGGUUG | -0.185 |
| ACUCCUUUGGCGUAAUGGUAACGCGUUUCCCUCCUAAGGAGAAGAUUGCGGGUUCGAGUCCCGUACGGAGCG | -0.129 |
| AGUCCGUUGGCGUAAUGGUAACGCGUCUCCCUCCUAAGGAGACGACUGCGGGUUCGAGUCCCGUACGGAGCG | -0.108 |
| AGUCCGUUGGCGUAAUGGUAACGCGUCUCCCUCCUAAGGAGACGACUGCGGGUUCGAGUCCCGUACGGAUCG | -0.33 |
| AGUCCUUUGGCGUAAUGGUAACGCGUUUCCCUCCUAAGGAGACGACUGCGGGUUCGAGUCCCGUAUGGGUUG | -0.54 |
| AGUCCUUUGGCGUAAUGGUAACGCGUUUCCCUCCUAAGGAGAAGACUGCGGGUUCGAGUCCCGUAUGGAAUG | -0.522 |
| GGUCCGUUGGCGUAAUGGUAACGCGUUUCCCUCCUAAGGAGACGACUGCGGGUUCGAGUCCCGUAAGGGAUG | -0.355 |
| GUUCCAUUGGCGUAAUGGUAACGCGUUUCCCUCCUAAGGAGACGAUUGCGGGUUCGAGUCCCGUAUGGAGCG | -0.193 |
| GCUCCAUUGGCGUAAUGGUAACGCGUUUCCCUCCUAAGGAGACGAUUGCGGGUUCGAGUCCCGUACGGGGCG | -0.0933 |
| GGUCCUUUGGCGUAAUGGUAACGCGUUUCCCUCCUAAGGAGACGACUGCGGGUUCGAGUCCCGUAAGGAUCG | -0.0378 |
| GCUCCUUUGGCGUAAUGGUAACGCGUUUCCCUCCUAAGGAGACGACUGCGGGUUCGAGUCCCGUACGGAGCG | -0.18 |
| GGUCCGUUGGCGUAAUGGUAACGCGUCUCCCUCCUAAGGAGAAGACUGCGGGUUCGAGUCCCGUACGGAAUG | -0.0549 |
